Published values of several laboratories.
Lines come from different studies, so protocols differ.
NPSR1: Neuropeptide S receptor (NPSR1, Homo sapiens, UniProt Q6W5P4)
CHRM5: Muscarinic acetylcholine receptor M5 (CHRM5, Homo sapiens, UniProt P08912)
NQO2: Ribosyldihydronicotinamide dehydrogenase [quinone] (NQO2, Homo sapiens, UniProt P16083)
MC4R: Melanocortin receptor 4 (MC4R, Homo sapiens, UniProt P32245)
SLC6A2: Sodium-dependent noradrenaline transporter (SLC6A2, Homo sapiens, UniProt P23975)

Structure (SMILES)	target	observed	action	method	pH	measurement	value
CCOC(=O)c1ccccc1	Or67a (Drosophila melanogaster, UniProt Q9VT08)	binding	–	MST	–	Kd	~0.5 µM
COc1cccc(C2c3c(ncn(-c4cccc(Cl)c4)c3=N)Oc3ccc4ccccc4c32)c1 (stereo not shown)	NPSR1	cAMP	antagonist	TR-FRET	–	IC50	15.4 µM
CC[C@@H]1SC2(CCN(C)CC2)NC1=O	CHRM5	calcium signal	agonist	–	–	EC50	1.08 µM
COc1cccc(C2c3c(ncn(-c4ccc(Br)cc4)c3=N)Oc3ccc4ccccc4c32)c1 (stereo not shown)	NPSR1	cAMP	antagonist	TR-FRET	–	IC50	15.4 µM
O=C(O)Cc1ccccc1Nc1c(Cl)cccc1Cl	NQO2	enzyme activity	inhibitor	absorbance	–	Ki	> 1000 µM
CCOC(=O)c1ccc(-n2cnc3c(c2=N)C(c2cccc(OC)c2)c2c(ccc4ccccc24)O3)cc1 (stereo not shown)	NPSR1	cAMP	antagonist	TR-FRET	–	IC50	15.4 µM
CC(C)C1=Cc2ccc3c(c2C(=O)C1=O)CCCC3(C)C	Cholinesterase (BCHE, Homo sapiens, UniProt P06276)	enzyme activity	inhibitor	–	–	Ki	> 100 µM
O=C(NCc1ccccc1)Nc1ncnc2c1C(c1ccccc1)c1c(ccc3ccccc13)O2 (stereo not shown)	NPSR1	calcium signal	antagonist	–	–	IC50	> 30 µM
CC(C)[C@@H](CC[C@@H](C)[C@H]1CC[C@H]2[C@@H]3[C@H](O)C[C@H]4C[C@@H](NCCCNCCCCNCCCN)CC[C@]4(C)[C@H]3CC[C@]12C)OS(=O)(=O)O	Tyrosine-protein phosphatase non-receptor type 12 (PTPN12, Homo sapiens, UniProt Q05209)	enzyme activity	inhibitor	–	–	Ki	40 µM
CCCC[C@H](NC(=O)[C@H](CO)NC(=O)[C@H](Cc1ccc(O)cc1)NC(=O)[C@H](CO)NC(C)=O)C(=O)N[C@@H](CCC(=O)O)C(=O)N[C@@H](Cc1c[nH]cn1)C(=O)N[C@@H](C)C(=O)N[C@@H](CCCNC(=N)N)C(=O)N[C@@H](Cc1c[nH]c2ccccc12)C(=O)NCC(=O)N[C@@H](CCCCN)C(=O)N1CCC[C@H]1C(=O)N[C@H](C(=O)NCC(=O)N[C@@H](CCCCN)C(=O)N[C@@H](CCCCN)C(=O)N[C@@H](CCCNC(=N)N)C(N)=O)C(C)C	MC4R	cAMP	agonist	–	–	EC50	0.257 µM
NC(=O)N1c2ccccc2C=Cc2ccccc21	NQO2	enzyme activity	inhibitor	–	–	Ki	> 500 µM
Clc1ccc2c(c1)N(CCCN1CCN(CCCc3ccccc3)CC1)c1ccccc1S2	Trypanothione reductase (TPR, Trypanosoma cruzi, UniProt P28593)	enzyme activity	inhibitor	absorbance	–	Ki	0.331 µM
CCN(CC)CCCC(C)Nc1cnc(C(=O)Nc2ccc(Cl)c3cccnc23)cn1 (stereo not shown)	CHRM5	cell-free assay	–	radioligand	–	Ki	0.219 µM
CNC(=O)[C@@]12C[C@@H]1[C@@H](n1cnc3c(NC4CC4c4ccccc4)nc(C#Cc4ccccc4)nc31)[C@H](O)[C@@H]2O (mixture of isomers)	SLC6A2	ligand displacement	–	radioligand	–	Ki	2.31 µM
COc1ccc(C2c3c(N)nc(Cc4ccccc4)nc3Oc3ccc4ccccc4c32)cc1OC (stereo not shown)	NPSR1	cAMP	antagonist	TR-FRET	–	IC50	77.2 µM
Nc1ncnc2c1ncn2[C@@H]1O[C@H](COP(=O)(O)OP(=O)(O)OP(=O)(O)O)[C@@H](O)[C@H]1O	dnaA (Escherichia coli, UniProt P03004)	binding	–	–	–	Kd	0.04 µM
COc1cccc(C2c3c(ncn(-c4ccncc4)c3=N)Oc3ccc4ccccc4c32)c1 (stereo not shown)	NPSR1	calcium signal	antagonist	–	–	IC50	4.38 µM
CSSc1ccccc1C(=O)O	srtA (Staphylococcus aureus, UniProt Q2FV99)	enzyme activity	inhibitor	fluorescence	pH 7.5	Ki	367 µM
Cc1cnc(-c2ccc(-c3ccc(NC(=O)Nc4c(F)cc(F)cc4F)cc3F)c3c2C(=O)NC3)[nH]1	Tyrosine-protein kinase Fgr (FGR, Homo sapiens, UniProt P09769)	binding	–	competition with immobilised ligand	–	Kd	0.083 µM
Cc1cccc(Nc2ccccc2C(=O)O)c1C	NQO2	enzyme activity	inhibitor	absorbance	–	Ki	> 500 µM
COc1cccc(C2c3c(ncn(-c4ccccc4Cl)c3=N)Oc3ccc4ccccc4c32)c1 (stereo not shown)	NPSR1	cAMP	antagonist	TR-FRET	–	IC50	12.2 µM
Nc1ncnc2c1ncn2[C@@H]1O[C@H](COP(=O)(O)OP(=O)(O)OP(=O)(O)OP(=O)(O)OP(=O)(O)OC[C@H]2O[C@@H](n3cnc4c(N)ncnc43)[C@H](O)[C@@H]2O)[C@@H](O)[C@H]1O	adk (Escherichia coli, UniProt P69441, R131A)	binding	–	ITC	–	Kd	0.576 µM
CC[C@H](C)[C@H](NC(=O)CN)C(=O)N[C@H](C(=O)N[C@@H](CC(N)=O)C(=O)N[C@H](C(=O)N[C@@H](CC(C)C)C(=O)N[C@@H](CCC(N)=O)C(=O)N[C@@H](CCCCN)C(=O)N[C@@H](Cc1ccc(O)cc1)C(=O)N[C@@H](Cc1ccc(O)cc1)C(=O)N[C@@H](CO)C(=O)N[C@@H](CCCNC(=N)N)C(=O)N[C@H](C(=O)N[C@@H](CCCNC(=N)N)C(=O)NCC(=O)NCC(=O)N[C@@H](CCCNC(=N)N)C(=O)N[C@H]1CSSC[C@@H](C(=O)N[C@@H](CO)C(=O)N[C@H](C(=O)N[C@@H](CCCNC(=N)N)C(=O)NCC(=O)N[C@@H](CCCNC(=N)N)C(=O)N[C@@H](CCCCN)C(=O)N[C@@H](CO)C(=O)N[C@@H](CO)C(=O)N[C@@H](CCCNC(=N)N)C(=O)N[C@@H](CCCNC(=N)N)C(=O)N[C@@H](CCCCN)C(=O)N[C@@H](CCCCN)C(N)=O)[C@@H](C)O)NC(=O)[C@H](CCCCN)NC(=O)CNC(=O)[C@H]([C@@H](C)CC)NC(=O)[C@H](CCC(N)=O)NC(=O)[C@H](CCC(=O)O)NC(=O)[C@H](CCC(=O)O)NC(=O)[C@H](CCCCN)NC(=O)[C@@H]2CCCN2C(=O)[C@H](CC(C)C)NC(=O)[C@H](CO)NC(=O)[C@H](CO)NC(=O)[C@H](CC(C)C)NC(=O)[C@H](C(C)C)NC(=O)[C@H](C)NC1=O)C(C)C)[C@@H](C)O)[C@@H](C)CC	MC4R	ligand displacement in cells	–	–	–	Ki	0.567 µM
CCOC(=O)[C@@]12C[C@@H]1[C@@H](n1ccc3c(NCCc4ccccc4)nc(C#Cc4ccccc4)nc31)[C@H](O)[C@@H]2O	SLC6A2	ligand displacement	–	radioligand	–	Ki	2.82 µM
COc1cccc(C2c3c(ncn(-c4ccc(NC(C)=O)cc4)c3=N)Oc3ccc4ccccc4c32)c1 (stereo not shown)	NPSR1	cAMP	antagonist	TR-FRET	–	IC50	19.4 µM
